Laboratory results from ChEMBL document CHEMBL1142933, “Rational design of novel, potent small molecule pan-selectin antagonists” (J Med Chem, 2007).

What was measured:
[1] = biological target: T1, P-selectin (Homo sapiens) (UniProt P16109); experiment: Inhibition of human P-selectin after 2 hrs at 100 uM
T1 sequence (whole entry): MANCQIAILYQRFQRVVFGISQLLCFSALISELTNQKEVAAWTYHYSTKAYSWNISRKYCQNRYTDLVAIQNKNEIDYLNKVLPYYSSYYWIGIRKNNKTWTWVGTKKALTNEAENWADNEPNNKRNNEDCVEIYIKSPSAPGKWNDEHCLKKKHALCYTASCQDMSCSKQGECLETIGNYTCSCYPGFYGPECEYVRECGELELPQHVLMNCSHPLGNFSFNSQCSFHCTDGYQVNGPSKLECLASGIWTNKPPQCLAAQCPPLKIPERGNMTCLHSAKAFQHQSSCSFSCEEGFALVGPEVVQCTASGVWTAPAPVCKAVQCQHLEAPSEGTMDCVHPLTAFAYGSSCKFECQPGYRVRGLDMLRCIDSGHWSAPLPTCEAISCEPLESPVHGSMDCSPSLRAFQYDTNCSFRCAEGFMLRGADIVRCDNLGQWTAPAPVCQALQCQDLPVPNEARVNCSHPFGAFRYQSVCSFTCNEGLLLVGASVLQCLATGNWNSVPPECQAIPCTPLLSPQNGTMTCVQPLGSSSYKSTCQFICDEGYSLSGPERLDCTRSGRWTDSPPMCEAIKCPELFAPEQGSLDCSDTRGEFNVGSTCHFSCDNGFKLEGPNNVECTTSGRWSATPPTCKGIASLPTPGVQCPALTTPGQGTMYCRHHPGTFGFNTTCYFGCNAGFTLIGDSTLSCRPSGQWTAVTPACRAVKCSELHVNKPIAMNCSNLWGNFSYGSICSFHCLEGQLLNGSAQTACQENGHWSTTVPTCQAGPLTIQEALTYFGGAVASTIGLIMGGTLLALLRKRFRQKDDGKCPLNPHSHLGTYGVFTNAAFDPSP
Summary of the method: (§1)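 Human E-, P- or L-selectin/Fc chimera (0.61 nM) captured on anti-Fc-coated wells, then incubated 2 h at 37 °C with peroxidase-streptavidin-complexed sLeX-tyrosine sulfate polyacrylamide ligand plus compound at 100 µM in HEPES buffer pH 7.4 with CaCl2, 1% DMSO. Bound ligand measured by TMB, OD 450 vs 620 nm; % inhibition reported.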

[2] = biological target: T2, L-selectin (Homo sapiens) (UniProt P14151); experiment: Inhibition of human L-selectin after 2 hrs at 100 uM; summary of the method: as §1
T2 sequence (whole entry): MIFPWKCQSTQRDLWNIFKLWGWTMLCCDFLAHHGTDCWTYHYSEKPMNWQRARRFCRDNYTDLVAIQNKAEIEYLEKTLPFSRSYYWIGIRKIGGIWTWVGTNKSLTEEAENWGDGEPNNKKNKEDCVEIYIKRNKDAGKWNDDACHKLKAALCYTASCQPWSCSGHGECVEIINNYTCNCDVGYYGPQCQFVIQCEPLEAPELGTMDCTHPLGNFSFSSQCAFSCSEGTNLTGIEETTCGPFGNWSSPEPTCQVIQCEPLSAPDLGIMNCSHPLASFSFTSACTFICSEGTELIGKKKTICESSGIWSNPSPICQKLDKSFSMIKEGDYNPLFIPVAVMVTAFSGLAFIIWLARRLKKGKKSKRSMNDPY

[3] = biological target: T3, E-selectin (Homo sapiens) (UniProt P16581); experiment: Inhibition of human E-selectin after 2 hrs at 100 uM; summary of the method: as §1
T3 sequence (whole entry): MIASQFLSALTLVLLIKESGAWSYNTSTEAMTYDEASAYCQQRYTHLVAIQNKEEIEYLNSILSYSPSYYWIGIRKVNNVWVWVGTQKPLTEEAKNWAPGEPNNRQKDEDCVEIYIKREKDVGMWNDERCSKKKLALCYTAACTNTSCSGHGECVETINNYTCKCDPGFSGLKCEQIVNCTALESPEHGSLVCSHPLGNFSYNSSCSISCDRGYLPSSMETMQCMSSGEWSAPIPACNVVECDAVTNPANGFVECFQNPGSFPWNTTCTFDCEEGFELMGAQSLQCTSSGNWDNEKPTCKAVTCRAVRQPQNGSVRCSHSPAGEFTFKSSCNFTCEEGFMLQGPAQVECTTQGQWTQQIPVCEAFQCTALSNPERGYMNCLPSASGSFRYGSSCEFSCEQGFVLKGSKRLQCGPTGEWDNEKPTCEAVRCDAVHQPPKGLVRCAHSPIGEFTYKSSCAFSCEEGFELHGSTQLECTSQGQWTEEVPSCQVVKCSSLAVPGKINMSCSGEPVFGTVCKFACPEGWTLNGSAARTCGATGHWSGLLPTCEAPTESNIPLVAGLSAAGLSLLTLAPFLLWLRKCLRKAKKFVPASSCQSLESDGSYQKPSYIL

HL-60 [4] = experiment: Inhibition of attachment of HL60 cells to E-selectin at 109 uM after 5 mins; format: functional; settings: Homo sapiens, HL-60, 5 min
Summary of the method: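 Dishes coated with E- or P-selectin/Fc chimera, blocked with BSA, mounted in a parallel flow chamber run recirculating; HL-60 cells at 2.4 million/mL final. Cells attached after 5 min continuous flow at calculated shear 1 dyn/cm², with 109 µM compound or DMSO vehicle, counted in five low power fields. Mean inhibition as % of vehicle control from mean cells/field of at least two independent experiments.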

HL-60 [5] = experiment: Inhibition of attachment of HL60 cells to P-selectin at 109 uM after 5 mins; format: functional; settings: Homo sapiens, HL-60, 5 min
Summary of the method: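 Dishes coated with E- or P-selectin/Fc chimera, blocked with BSA, mounted in a parallel flow chamber run recirculating; HL-60 cells at 2.4 million/mL final. Mean inhibition as % of vehicle control from mean cells/field of at least two independent experiments.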

| Compound | inhibition [1] | inhibition [2] | inhibition [3] | inhibition at 109 µM (HL-60 [4]) | inhibition at 109 µM (HL-60 [5]) |
| --- | --- | --- | --- | --- | --- |
| O=c1cc(-c2ccccc2)oc2cc(O)c(O)c(O)c12 | 52% | 51.7% | 37.6% |  |  |
| O=C(O)c1cccc(O)c1O | -3% | 1.1% | 6% |  |  |
| O=C(O)C1=C[C@@H](O)[C@@H](O)[C@H](O)C1 | -1% | 12.2% | 25.6% |  |  |
| O=c1c(O)cccc2cc(O)c(O)c(O)c12 | 77% | 83.6% | 3.1% |  |  |
| O=C(O)c1ccc(O)c(O)c1 |  | 1.3% | 19.5% |  |  |
| O=c1cc(-c2ccccc2)oc2cc(O)cc(O)c12 | -5.3% | 4.3% | 15% |  |  |
| Oc1cccc(O)c1O [PYROGALLOL] | 1.7% | 13.5% | 8.3% | 47% | 24% |
